Assays:
Assay type in all cases: functional
Fusarium graminearum = experiment: Antifungal activity against Gibberella zeae at 200 mg/L by plate growth rate method; conditions: read-out: GI
How it was run: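 Plate growth rate method: compound dissolved in DMSO, mixed into sterile PDA at 45 °C to 200 mg/L, plates poured. A 5 mm mycelium agar disc placed centrally; incubated at 28 °C in the dark until the untreated control covered the plate. Colony diameters measured; growth inhibition computed by Abbott's formula. Each compound tested three times.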

Bacillus subtilis = experiment: Antibacterial activity against Bacillus subtilis at 50 mg/L after 24 hrs by agar well diffusion method; conditions: read-out: DIZ
How it was run: (§1)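 Bacteria plated as 0.8 mL of 24-h-old inoculum mixed into 60 mL sterile molten agar cooled to 45 °C, poured into three dishes. Wells bored with centres at least 24 mm apart. Test sample at 50 mg/L in DMSO added to wells. DMSO served as negative control and agricultural streptomycin sulfate as positive control. Read-out was inhibition zone diameter (mm).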

Rhizoctonia solani = experiment: Antifungal activity against Rhizoctonia solani at 200 mg/L by plate growth rate method; conditions: read-out: GI
How it was run: (§2)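 Compound dissolved in DMSO and mixed into molten PDA at 45 °C at 200 mg/L, then plates allowed to set. A 5 mm mycelial agar disc was placed at the centre. Plates were incubated at 28 °C in the dark until the untreated control covered the plate. Colony diameters were measured and growth inhibition calculated by Abbott's formula. Each compound was tested three times.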

Ralstonia solanacearum = experiment: Antibacterial activity against Ralstonia solanacearum at 50 mg/L after 24 hrs by agar well diffusion method; conditions: read-out: DIZ
Xanthomonas oryzae = experiment: Antibacterial activity against Xanthomonas oryzae at 50 mg/L after 24 hrs by agar well diffusion method; conditions: read-out: DIZ
Cytospora mali = experiment: Antifungal activity against Valsa mali at 200 mg/L by plate growth rate method; conditions: read-out: GI; how it was run: as §2
Xanthomonas axonopodis = experiment: Antibacterial activity against Xanthomonas axonopodis at 50 mg/L after 24 hrs by agar well diffusion method; conditions: read-out: DIZ; how it was run: as §1
Erwinia = experiment: Antibacterial activity against Erwinia aroideae at 50 mg/L after 24 hrs by agar well diffusion method; conditions: read-out: DIZ; how it was run: as §1

Structure (SMILES)	inhibition of growth at 200 µg/mL (Fusarium graminearum)	zone of inhibition at 50 µg/mL (Bacillus subtilis)	inhibition of growth at 200 µg/mL (Rhizoctonia solani)	zone of inhibition at 50 µg/mL (Ralstonia solanacearum)	zone of inhibition at 50 µg/mL (Xanthomonas oryzae)	inhibition of growth at 200 µg/mL (Cytospora mali)	zone of inhibition at 50 µg/mL (Xanthomonas axonopodis)	zone of inhibition at 50 µg/mL (Erwinia)
CCn1cc(C(=O)O)c(=O)c2cc(F)c(N3CCN(C(=O)/C=C/c4ccc(OC)cc4)CC3)cc21	1%	8.91 mm	94%	0 mm	5.35 mm	5%	6.83 mm	8.02 mm
CCn1cc(C(=O)O)c(=O)c2cc(F)c(N3CCN(C(=O)c4cccnc4)CC3)cc21	11%	8.74 mm	12%	1.06 mm	7.94 mm	17%	6.58 mm	9.19 mm
CCn1cc(C(=O)O)c(=O)c2cc(F)c(N3CCN(C(=O)Cc4cccc5ccccc45)CC3)cc21	12%	13.2 mm	5%	0 mm	9.35 mm	0%	9.99 mm	10.4 mm
CCn1cc(C(=O)O)c(=O)c2cc(F)c(N3CCN(C(=O)c4oc5ccccc5c4C)CC3)cc21	45%	6.99 mm	65%	3.56 mm	5.44 mm	33%	5.24 mm	5.94 mm
CCn1cc(C(=O)O)c(=O)c2cc(F)c(N3CCN(C(=O)c4ccc(C)cc4)CC3)cc21	28%	17.1 mm	36%	3.22 mm	19.7 mm	37%	13 mm	14.6 mm
CCn1cc(C(=O)O)c(=O)c2cc(F)c(N3CCN(C(=O)COc4ccccc4)CC3)cc21	17%	17.3 mm	30%	4.89 mm	15.3 mm	8%	15 mm	13.8 mm
CCn1cc(C(=O)O)c(=O)c2cc(F)c(N3CCN(C(=O)c4ccccc4Br)CC3)cc21	34%	20.1 mm	15%	8.14 mm	16.5 mm	44%	14.6 mm	16.2 mm
CCn1cc(C(=O)O)c(=O)c2cc(F)c(N3CCN(C(=O)c4ccccc4O)CC3)cc21	15%	22.7 mm	0%	2.06 mm	16.7 mm	17%	14.4 mm	16.5 mm
CCn1cc(C(=O)O)c(=O)c2cc(F)c(N3CCN(C(=O)c4cc(C)oc4C)CC3)cc21	25%	15.7 mm	16%	8.39 mm	18.1 mm	29%	11.7 mm	11.7 mm
CCn1cc(C(=O)O)c(=O)c2cc(F)c(N3CCN(C(=O)c4ccc(Br)o4)CC3)cc21	26%	18.9 mm	47%	6.72 mm	13 mm	27%	12.1 mm	13.7 mm
CCn1cc(C(=O)O)c(=O)c2cc(F)c(N3CCN(C(=O)COc4ccccc4OC)CC3)cc21	14%	17.7 mm	0%	4.97 mm	11.9 mm	7%	11 mm	12.9 mm
CCn1cc(C(=O)O)c(=O)c2cc(F)c(N3CCN(C(=O)c4c(C)oc(C)c4C)CC3)cc21	24%	13.9 mm	65%	5.31 mm	12.7 mm	40%	11.1 mm	12.4 mm

— ChEMBL document CHEMBL1155265, “Design, synthesis and in vitro antibacterial/antifungal evaluation of novel 1-ethyl-6-fluoro-1,4-dihydro-4-oxo-7(1-piperazinyl)quinoline-3-carboxylic acid derivatives” (2009)
